In article PMC7820547 (iScience, 2021):
Residue numbers refer to the chain shown, from its start. pIC50, pKd: −log10 of the molar value.

Tests used:
hSHMT1 [1] = target: T1, hSHMT1 (Homo sapiens, UniProt P34896); assay: Differential scanning calorimetry; assay type: binding; conditions: DSC, 50 μM Gly-DCA, 18 μM hSHMT1; Tm without ligand 69.6°C
T1 sequence (P34896 1-483): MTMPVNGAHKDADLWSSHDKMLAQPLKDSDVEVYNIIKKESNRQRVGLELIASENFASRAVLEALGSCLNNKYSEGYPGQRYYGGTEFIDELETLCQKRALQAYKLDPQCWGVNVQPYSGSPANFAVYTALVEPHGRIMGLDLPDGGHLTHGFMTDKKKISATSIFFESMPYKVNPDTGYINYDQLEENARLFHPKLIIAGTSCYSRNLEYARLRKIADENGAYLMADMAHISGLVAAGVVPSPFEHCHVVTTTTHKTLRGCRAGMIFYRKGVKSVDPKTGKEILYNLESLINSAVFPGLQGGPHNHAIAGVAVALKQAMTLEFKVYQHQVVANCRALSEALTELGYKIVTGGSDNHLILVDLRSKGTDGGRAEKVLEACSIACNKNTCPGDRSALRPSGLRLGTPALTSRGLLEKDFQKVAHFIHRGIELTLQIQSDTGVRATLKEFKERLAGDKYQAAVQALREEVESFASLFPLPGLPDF
Procedure, shortened: (§1)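 Recombinant His6-tagged human enzyme from E. coli BL21(DE3)pLysS, Ni-NTA then gel filtration. Scanned 20 to 110 °C at 1 °C/min in 10 mM HEPES pH 7.5, 0.5 mM EDTA, 2 mM β-mercaptoethanol and 1% DMSO, with 18 µM (1.0 mg/mL) enzyme and 50 µM test compound. hSHMT1 used 100 mM NaCl and no PLP; hSHMT2 used 200 mM NaCl and 50 µM PLP. Non-two-state denaturation model fitted.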

hSHMT2 WT = target: T2, hSHMT2 WT (Homo sapiens, UniProt P34897); assay: Surface plasmon resonance binding of Gly-DCA to hSHMT2 WT
T2 sequence (P34897 30-504): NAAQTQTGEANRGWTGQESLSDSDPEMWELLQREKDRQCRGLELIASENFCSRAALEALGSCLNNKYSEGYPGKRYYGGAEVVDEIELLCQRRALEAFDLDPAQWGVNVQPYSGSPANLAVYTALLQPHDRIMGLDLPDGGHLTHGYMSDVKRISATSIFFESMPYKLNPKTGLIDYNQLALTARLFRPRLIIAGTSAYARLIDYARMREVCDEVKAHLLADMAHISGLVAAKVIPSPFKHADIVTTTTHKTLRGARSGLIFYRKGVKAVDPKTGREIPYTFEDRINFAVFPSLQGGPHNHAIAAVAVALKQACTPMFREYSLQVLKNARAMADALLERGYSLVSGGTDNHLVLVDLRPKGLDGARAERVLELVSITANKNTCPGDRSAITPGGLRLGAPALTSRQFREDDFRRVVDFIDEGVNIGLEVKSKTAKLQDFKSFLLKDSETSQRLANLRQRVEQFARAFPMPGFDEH
Procedure, shortened: (§2)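 Wild-type or mutant His6-hSHMT2 was captured on an NTA sensor chip in each cycle. Analyte (test compound) was run at 0.8, 0.4, 0.2, 0.1, 0.05 and 0.025 µM in 10 mM HEPES pH 7.5, 200 mM NaCl, 2 mM β-mercaptoethanol, 50 µM PLP, 0.01% Tween 20 and 5% DMSO. Contact 30 s, dissociation 300 s; Scatchard-derived Kd.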

hSHMT2 R425A = target: T3, hSHMT2 R425A (Homo sapiens, UniProt P34897, R425A); assay: Surface plasmon resonance binding of Gly-DCA to mutant hSHMT2 R425A; conditions: SPR, 25°C
T3 sequence (P34897 30-504 R425A): T2 sequence (P34897 30-504) with R396A
Procedure, shortened: as §2

hSHMT2 [2] = target: T4, hSHMT2 (Homo sapiens, UniProt P34897); assay: Isothermal titration calorimetry; assay type: binding
T4 sequence (P34897 30-504): T2 sequence (P34897 30-504)
Procedure, shortened: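 Purified His6-hSHMT2 (28.9 µM) in the cell was titrated with 300 µM test compound from the syringe at 37 °C, stirring 750 rpm. One small initial injection, then 12 injections at 180 s intervals; thermodynamic parameters were calculated from the titration.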

hSHMT1 WT = target: T5, hSHMT1 WT (Homo sapiens, UniProt P34896); assay: Surface plasmon resonance binding of Gly-DCA to hSHMT1 WT
T5 sequence (P34896 1-483): T1 sequence (P34896 1-483)
Procedure, shortened: (§3)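 His6-hSHMT1, wild type or point mutant, was captured fresh on an NTA sensor chip each cycle. Contact 30 s, dissociation 300 s; Kd by Scatchard analysis.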

hSHMT1 E75L = target: T6, hSHMT1 E75L (Homo sapiens, UniProt P34896, E75L); assay: Surface plasmon resonance binding of Gly-DCA to mutant hSHMT1 E75L
T6 sequence (P34896 1-483 E75L): T1 sequence (P34896 1-483) with E75L
Procedure, shortened: as §3

hSHMT1 R402A = target: T7, hSHMT1 R402A (Homo sapiens, UniProt P34896, R402A); assay: Surface plasmon resonance binding of Gly-DCA to mutant hSHMT1 R402A; conditions: SPR, 25°C
T7 sequence (P34896 1-483 R402A): T1 sequence (P34896 1-483) with R402A
Procedure, shortened: as §3

hSHMT2 E98L = target: T8, hSHMT2 E98L (Homo sapiens, UniProt P34897, E98L); assay: Surface plasmon resonance binding of Gly-DCA to mutant hSHMT2 E98L; conditions: SPR, 25°C
T8 sequence (P34897 30-504 E98L): T2 sequence (P34897 30-504) with E69L
Procedure, shortened: as §2

hSHMT1 [3] = target: T1, hSHMT1; conditions: ITC, ref Nonaka et al., 2019, cited from earlier work
hSHMT2 [4] = target: T4, hSHMT2; assay: Differential scanning calorimetry; assay type: binding; conditions: DSC, 50 μM Gly-DCA, 18 μM hSHMT2, 50 μM PLP; Tm without ligand 65.1°C
Procedure, shortened: as §1

hSHMT2 [5] = target: T4, hSHMT2; assay: Inhibition assay of Ser-Gly conversion; assay type: biochemical
[6] = ITC, 37°C, pH 7.5, 200 mM NaCl, 50 μM PLP

Structure (SMILES)	Tm of hSHMT1 w/ Gly-DCA (hSHMT1 [1]) [°C]	pKd (hSHMT2 WT)	binding affinity for hSHMT2 R425A (hSHMT2 R425A)	pKd (hSHMT2 [2])	hSHMT2 N (stoichiometry, binding ratio) (hSHMT2 [2]; ITC, 37°C)	hSHMT2 ΔG (hSHMT2 [2]; [6]) [kcal/mol]	hSHMT2 ΔH (hSHMT2 [2]; [6]) [kcal/mol]	hSHMT2 −TΔS (hSHMT2 [2]; [6]) [kcal/mol]	pKd (hSHMT1 WT)	pKd (hSHMT1 E75L)	binding affinity for hSHMT1 R402A (hSHMT1 R402A)	binding affinity for hSHMT2 E98L (hSHMT2 E98L)	hSHMT1 ΔG (hSHMT1 [3]; 100 mM NaCl, 0 µM PLP) [kcal/mol]	hSHMT1 ΔH (hSHMT1 [3]; 100 mM NaCl, 0 µM PLP) [kcal/mol]	hSHMT1 −TΔS (hSHMT1 [3]; 100 mM NaCl, 0 µM PLP) [kcal/mol]	hSHMT1 N (stoichiometry, binding ratio) (hSHMT1 [3])	pKd (hSHMT1 [3]; read-out: hSHMT1 Kd, 100 mM NaCl, 0 µM PLP)	Tm of hSHMT2 w/ Gly-DCA (hSHMT2 [4]) [°C]	pIC50 (hSHMT2 [5])
CC(CCC(=O)NCC(=O)O)C1CCC2C3CCC4CC(O)CCC4(C)C3CC(O)C12C (stereo not shown) [Gly-DCA, glycodeoxycholic acid]	78.8	7.19	too weak to quantitate	6.60	0.83	-9.4	-8.6	-0.8	5.12	4.13	too weak to quantitate	too weak to quantitate	-7.4	-2.2	-5.2	1.06	5.24	77.4	–
C[C@H](CCC(=O)NCCS(=O)(=O)O)[C@H]1CC[C@H]2[C@@H]3CC[C@@H]4C[C@H](O)CC[C@]4(C)[C@H]3CC[C@]12C [Tau-LCA, taurolithocholic acid]	–	–	–	–	–	–	–	–	–	–	–	–	–	–	–	–	–	–	5.59
